Experimental data pooled from the literature.
Target: Casein kinase I isoform epsilon (CSNK1E, Homo sapiens, UniProt P49674)

| SMILES | assay | setting | quantity | result |
| --- | --- | --- | --- | --- |
| CN1CCN(C(=O)c2ccc(NC(=O)Nc3ccc(N(C)c4ccnc(Nc5ccc(CS(C)(=O)=O)cc5)n4)cc3)cc2)CC1 | binding, competition with immobilised ligand | 1 µM | remaining binding | 75% |
| C1=C/COCc2cc(ccc2OCCN2CCCC2)Nc2nccc(n2)-c2cccc(c2)COC/1 | binding | 0.1 µM | remaining binding | 99% |
| C#Cc1cc(-c2cc(Nc3nc(N[C@@H](C)c4ccc(F)cn4)ncc3Cl)n[nH]2)ccc1C=O | enzyme activity, inhibitor | 0.2 µM | inhibition | 4.66% |
| CCCCC(=O)Nc1ccc(-c2ccc3ncn(CCC)c(=O)c3c2)cn1 | binding, competition with immobilised ligand | 0.5 µM | remaining binding | 82% |
| C=CC(=O)N1CCC[C@@H](n2nc(-c3ccc(Oc4ccccc4)cc3)c3c(N)ncnc32)C1 | enzyme activity, inhibitor | 1 µM | inhibition | 65% |
| CC(=O)ON=C1C=CC(=C(C#N)c2ccccc2)C=C1 | enzyme activity, inhibitor, ADP detection | 20 µM | activity vs control | 60% |
| CO[C@@H]1[C@H](N(C)C(=O)c2ccccc2)C[C@H]2O[C@]1(C)n1c3ccccc3c3c4c(c5c6ccccc6n2c5c31)C(=O)NC4 | enzyme activity, inhibitor | 1 µM | inhibition | 0% |
| Cc1ccc(NC(=O)c2ccnc(C(F)(F)F)c2)cc1-c1cc(OCCO)nc(N2CCOCC2)c1 | binding, competition with immobilised ligand | 1 µM | remaining binding | 100% |
